Bioassay records as filed in PubChem BioAssay.
The sample as a whole holds a higher share of hits than the screen did.
HePTP inhibitor = blocks human HePTP tyrosine phosphatase. P35236. recombinant HePTP phosphatase activity, OD absorbance. inhibition, % at 20 µM. hit rate 0.64% among 110,000; in the data active = inhibition above about 50%
Cdc25B block = inhibitors of human Cdc25B phosphatase; P30305; recombinant Cdc25B, OMFP fluorescence Ex485/Em525; inhibition, %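 (compounds tested at 10 µM final in the well)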; hit rate 0.1% among 65,000; in the data active = inhibition above about 50%
Target sequence (P30305 whole entry, looked up): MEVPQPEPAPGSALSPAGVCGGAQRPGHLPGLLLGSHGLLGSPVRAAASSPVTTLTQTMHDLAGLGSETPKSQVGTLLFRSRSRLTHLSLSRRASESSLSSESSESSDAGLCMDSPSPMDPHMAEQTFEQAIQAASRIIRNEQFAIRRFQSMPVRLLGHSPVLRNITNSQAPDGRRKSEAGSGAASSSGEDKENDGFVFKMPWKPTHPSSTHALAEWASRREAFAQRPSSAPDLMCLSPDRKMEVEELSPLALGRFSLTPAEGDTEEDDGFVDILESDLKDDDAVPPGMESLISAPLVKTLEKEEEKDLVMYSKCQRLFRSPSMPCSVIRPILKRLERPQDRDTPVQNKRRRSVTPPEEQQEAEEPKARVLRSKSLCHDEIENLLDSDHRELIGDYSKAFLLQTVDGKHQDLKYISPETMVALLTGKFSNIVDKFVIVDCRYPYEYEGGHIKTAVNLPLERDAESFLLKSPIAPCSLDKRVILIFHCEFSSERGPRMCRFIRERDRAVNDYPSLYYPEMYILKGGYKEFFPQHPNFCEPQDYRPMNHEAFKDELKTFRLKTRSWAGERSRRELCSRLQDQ
MMP-13 inhibitor = inhibitors of human MMP13 | hit rate 0.07% among 65,000 | P45452 | MMP-13 fTHP FRET cleavage, Mca fluorescence | inhibition, % at 4 µM;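 active = inhibition above the mean of compound-free control plate wells plus 3 SD, cut at about 14% in these data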
tolC growth inh = growth inhibitors of E. coli BW25113 tolC mutant | OD615 | growth inhibition, % at 10 µM (by protocol) | hit rate 2.2% among 65,000;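 active = growth inhibition at or above a cutoff equal to the mean over every tested compound plus 3 SD, cut at about 60% in these data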;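 also: growth measured after 20 h incubation at 37 °C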
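Signal: optical density read at 615 nm; Assay system: E. coli ΔtolC::kan strain BW25113; Times: 20 h incubation with compound, 37 °C; Dosing: 10 µM final, single dose.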
MKP-1 inh = inhibitors of human MKP-1 phosphatase | AID 374 | P28562 | recombinant MKP-1, OMFP hydrolysis fluorescence | hit rate 0.15% among 65,000 | inhibition, %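 (compounds tested at a single concentration somewhere between 10 and 100 µM)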;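 active = inhibition above about 50%, limit read from the data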
E coli WT exp = growth inhibitors of E. coli BW25113 wild type; hit rate 0.15% among 98,000; growth inhibition, % at 100 µM; AID 710; OD600 absorbance;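 active = growth inhibition above about 50% at one test dose, limit read from the data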;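 also: growth measured after 20 h incubation at 37 °C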
A number is an active result; - = inactive; . = no result given.

SMILES | HePTP inhibitor | Cdc25B block | MMP-13 inhibitor | tolC growth inh | MKP-1 inh | E coli WT exp
Cc1ccc(Cn2c(=N)n(CC(O)COc3ccccc3)c3ccccc32)cc1 (centres undefined) | . | . | . | . | . | -
CCOc1ccc(NC(=O)N(C2CCCCC2)C2CCN(C(C)=O)CC2)cc1 | - | 63.8 | - | - | - | .
Cc1cccc(N(C)C(=O)c2cc3cc4ccc(C)cc4nc3o2)c1 | - | - | - | 96.3 | - | -
Cc1nc(SCC(=O)c2ccccc2)c(C#N)c(-c2cccc(Cl)c2)c1C(=O)Nc1ccccc1 | - | . | . | . | . | .
COc1cccc(-c2nnc(NC(=O)c3ccc(S(=O)(=O)N4CC(C)OC(C)C4)cc3)o2)c1 (centres undefined) | - | - | - | 98.5 | - | -
O=C(Nc1ccc(Cl)c(-c2nc3ccccc3[nH]2)c1)c1cccs1 | - | . | . | . | . | .
Cc1ccc(O)c(-c2cc3ccccc3[nH]2)c1 | - | - | - | 100 | - | -
CCOC(=O)C1=C(C)NC(=S)NC1c1ccc(Cl)c(Cl)c1 (centres undefined) | - | . | . | . | . | .
CCCOc1ccc(-c2cc(C(=O)NCCCN3CCOCC3)c3ccccc3n2)cc1 | 103.0 | . | . | . | . | .
O=C(CN1CCN(S(=O)(=O)c2ccc(F)cc2)CC1)Nc1ccc(Cl)c(C(F)(F)F)c1 | - | - | - | 64 | - | -
CN(C)c1ccc(-c2c3cc(O)c(=O)cc-3oc3cc(O)c(O)cc23)cc1 | 103.1 | . | . | . | . | .
CCNC(=O)CC1S/C(=N\N=C(/C)c2ccccc2)NC1=O (centres undefined) | - | . | . | . | . | .
CCN(CC)N=Nc1[nH]nc2nc(C)cc(C)c12 | . | . | . | . | . | 63.0
O=c1[nH]c(SCc2ccc(Cl)cc2)nc2c1CCC2 | - | - | 32.9 | - | - | -
COc1ccc(/C=N/NC(=O)c2cccc([N+](=O)[O-])c2)cc1OC(=O)c1ccccc1 | . | . | . | . | . | -
Cn1cccc1Cc1nnc(SCC(=O)Nc2ccc(F)cc2)n1-c1ccc(F)cc1 | - | - | - | - | - | -
Oc1cccc(Nc2nc(NCC3CCCO3)c3ccccc3n2)c1 (centres undefined) | - | - | - | 94.0 | - | -
Cn1c(=O)c2c(nc(CN3CCN(C(=O)c4ccco4)CC3)n2CCc2ccccc2)n(C)c1=O | - | - | - | . | - | -
COc1ccc(Cn2nnnc2C(c2cc3cccc(C)c3[nH]c2=O)N2CCOCC2)cc1 (centres undefined) | - | 51.9 | - | - | - | -
CCn1c(SCC(=O)Nc2nc(-c3ccc(C)cc3)cs2)nnc1-c1ccccc1 | . | . | . | . | . | -
CCc1cc(=O)oc2cc(OC(C)=O)ccc12 | - | . | . | . | . | .
CC(=O)c1c(O)cc(C)n(Nc2nc(C)cc(C)n2)c1=O | - | - | - | 72.7 | - | -
CN(c1ccc(C(=O)Nc2ccc3ccccc3c2)cc1)S(=O)(=O)c1ccccc1 | - | . | . | . | . | .
CC1(C)Cc2c(sc3nc(SCC(N)=O)n(Cc4ccccc4)c(=O)c23)CO1 | - | . | . | . | . | .
O=C(Nc1ccccc1C(=O)O)c1ccc2c(c1)C(=O)N(c1ccccc1-c1ccccc1)C2=O | - | . | . | . | . | .
SMILES | HePTP inhibitor | Cdc25B block | MMP-13 inhibitor | tolC growth inh | MKP-1 inh | E coli WT exp
Cc1ccc(OCC(=O)Nc2cc([N+](=O)[O-])ccc2C)c(C(C)(C)C)c1 | - | . | . | . | . | .
N=c1n(Cc2ccccc2)c2ccccc2n1CC(O)COc1ccccc1 (centres undefined) | - | - | - | 62.7 | - | -
Cc1ccc(-c2nc3sc4c(c3c(=O)o2)CCCCC4)cc1 | - | . | . | . | . | .
O=C(Nc1ccc2oc(-c3ccccc3F)nc2c1)c1cccc([N+](=O)[O-])c1 | 99.2 | . | . | . | . | .
CC(=O)Nc1ccc(S(=O)(=O)Nc2c(C)cc(C)cc2C)cc1 | - | . | . | . | . | .
Cc1ccc(NC(=O)c2nnn(-c3cc(C)cc(C)c3)c2N)cc1 | - | - | - | 66.6 | - | -
O=C(CSc1ncn[nH]1)Nc1nc(-c2ccccc2)cs1 | . | . | . | . | . | -
Cc1cc(=O)[nH]c(SCC(=O)Nc2nc(-c3ccccc3)cs2)n1 | - | - | - | 69 | - | -
COc1ccccc1OCCOc1ccccc1OC | - | . | . | . | . | .
CCOc1cc(-c2cc(-c3ccc(C)cc3)nc(N)c2C#N)ccc1O | . | . | . | . | . | -
O=C(COc1ccccc1)Nc1nnc(-c2ccccc2)o1 | - | - | - | - | - | -
CCn1cc(C(=O)NCc2ccccn2)c(=O)c2cc(F)c(N3CCN(C)CC3)cc21 | - | - | - | - | - | 100.0
O=C(CNC(=O)c1ccc(Br)cc1)c1ccc(-c2ccccc2)cc1 | - | . | . | . | . | .
Cc1ccc(SCc2nc(-c3ccncc3)no2)cc1 | - | - | - | - | - | -
O=C(Nc1ccccc1C(=O)O)c1ccc2c(c1)C(=O)N(C1CCCCC1)C2=O | 101 | . | . | . | . | .
COc1ccccc1-c1c(C(F)(F)F)oc2c(CN3CC(C)OC(C)C3)c(O)ccc2c1=O (centres undefined) | - | . | . | . | . | .
N#C/C(=C(/O)CSc1nnc(Cc2cccs2)n1C1CCCCC1)c1nc2ccccc2[nH]1 | - | - | - | - | 52 | -
CC(=O)Nc1ccc(NS(=O)(=O)c2c(C)cc(C)cc2C)cc1 | 100.6 | . | . | . | . | .
O=C(N/N=C/c1ccc(OC(=O)c2ccc(Br)cc2)cc1)c1cccc([N+](=O)[O-])c1 | 52.2 | . | . | . | . | .
O=C(COc1ccccc1Cl)NNC(=O)c1ccc(O)cc1O | - | . | . | . | . | .
C/C(O)=c1/ccc2cccc3nc(C)nc1c23 | - | - | - | 73.4 | - | -
Brc1ccc2c(c1)Nc1nc3nonc3nc1N2 | - | . | . | . | . | .
c1ccc2c(c1)oc1c(N3CCN(Cc4ccc5c(c4)OCO5)CC3)ncnc12 | - | - | - | 100 | - | -
CN(C)c1ccc(NC(=O)CSc2nc3ccccc3c(=O)n2C2CCCCC2)cc1 | - | - | - | - | - | -
Cc1ccsc1C(=O)Nc1nnc(-c2ccco2)o1 | - | - | - | 98.2 | - | 85.0
SMILES | HePTP inhibitor | Cdc25B block | MMP-13 inhibitor | tolC growth inh | MKP-1 inh | E coli WT exp
CC(C)C1=NN2C(=N)/C(=C/c3ccc(-c4ccc(F)c(Cl)c4)o3)C(=O)N=C2S1 | - | . | . | . | . | .
COc1ccc(-c2csc(NCc3ccco3)n2)cc1C | - | - | - | 64.7 | - | -
O=[N+]([O-])c1cc(C(F)(F)F)ccc1NCCNC(=S)Nc1ccc(Cl)cc1 | 104 | . | . | . | . | -
CN(C)/C(=N/OC(=O)c1ccc([N+](=O)[O-])cc1)c1nonc1N | - | . | . | . | . | .
COCc1nnc(NC(=O)c2ccc(S(=O)(=O)N3CCCCCC3)cc2)o1 | - | - | - | 74 | - | -
O=S(=O)(NCc1ccccn1)c1ccc(Br)cc1Br | - | . | . | . | . | .
CC1=C(C#N)c2nc(N)c(C#N)c(C)c2/C1=C/c1ccc(-c2cccc(C(=O)O)c2)o1 | 103.2 | . | . | . | . | .
COc1ccccc1-c1noc(CCC(=O)Nc2cccc(C(F)(F)F)c2)n1 | - | - | - | 64.9 | - | -
CCCCC(=O)c1c(O)c2ccccc2oc1=O | - | - | - | 99.0 | - | -
OCCNCCCOc1ccc(Cl)cc1Br | . | . | . | . | . | -
Cc1cc(Cl)c(OCCCNCc2ccccc2)c(Br)c1 | . | . | . | . | . | 57.0
CCCCOc1ccc(C=C2C(=O)NC(=S)NC2=O)cc1OC | - | . | . | . | . | .
